# Screens from PubChem.
# PfHsp90 set2 – growth inhibition of PfHsp90-expressing yeast, primary screen, antimalarial PfHsp90 inhibitor project, S. cerevisiae, BacTiter-Glo luminescence, single point, set 2. BacTiter-Glo ATP, 48 h; yeast lacking PDR1 and PDR3 efflux regulators. inhibition, % at 9.4 µM. 310,000 compounds, 0.32% hits. AID 504621, 2011;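 active = every replicate shows inhibition above about 80%, whatever the replicate mean, limit read from the data; inconclusive = mean inhibition reaches the set limit but some replicate falls short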;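 also: 0% = DMSO neutral controls and 100% = 20 µM radicicol positive controls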
# PvdQ inh – P. aeruginosa PvdQ acylase inhibitors, primary screen, biochemical, fluorescence, plate reader and imaging, single point. PvdQ acylase [Pseudomonas aeruginosa LESB58]. purified PvdQ acylase. inhibition, % at 10 µM. 340,000 compounds, 0.063% hits. AID 488965, 2010; in the data active = inhibition above about 30%, passing the limit was not always enough; inconclusive = no clear call, values can overlap the other calls;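 also: 0% = vehicle neutral wells and 100% = reference inhibitor wells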
# Glyco luc inh – increase of ERlucT glycosylation luciferase signal, primary screen, N-linked glycosylation inhibitor project, D54 ERlucT cells, luminescence, set 2; AID 588692, 2011; 360,000 compounds, 0.23% hits; D54 ERlucT glycosylation luciferase reporter, 24 h; percent of 100 nM tunicamycin response; reporter increase, % at 12.5 µM;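 active = mean luciferase reporter signal, scaled so untreated is 0 and the glycosylation-blocking control 100, at or above a set limit in every replicate; inconclusive = mean reaches the limit but not every replicate does; inactive = mean below the limit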;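 also: luciferase carries N-glycosylation sites so blocking glycosylation raises the light; 0% = median of neutral control wells and 100% = median of 100 nM tunicamycin wells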
# HSF-1 act – HSF-1 activators, primary screen, NIH3T3-HGL cells, MG132 stress, luminescence, single point; NIH3T3-HGL HSF-1 luciferase reporter, 8 h; 100% = twice DMSO control signal; activation, % at 9 µM; 300,000 compounds, 1.7% hits; AID 504408, 2011;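 active = mean replicate activation of at least 50% with a set share of replicates each reaching 50%; inconclusive = only one of those two conditions met; inactive = mean below 50% and too few replicates reaching it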;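 also: 0% = median of the neutral control wells and 100% = twice that signal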
# T cruzi repl – inhibitors of intracellular T. cruzi growth, primary screen, luminescence, NIH3T3 host cells; T. cruzi beta-gal in NIH3T3, 90 h; inhibition, % (test concentration not listed); 300,000 compounds, 1.4% hits;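 active = mean inhibition across valid replicates above about 55%, limit read from the data; inconclusive = mean below that limit but half or more replicates reach it; inactive = mean below it, under half of replicates reach it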;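 also: signal also drops with host cell toxicity which is not excluded here; 0% = plate median of DMSO wells and 100% = zero luminescence signal; higher percent means less beta-gal luminescence so fewer parasites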
#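 Test system: β-gal T. cruzi (Tulahuen C4) inside NIH/3T3 cells / Quantity: 5,000 cells/well / Measured by: luminescence from GalScreen with 0.05% NP40, read after 60 min / Medium: DMEM plus 2% FBS / Measure: parasite load inhibition, % / Reagent: Tulahuen C4 trypomastigotes, 5000/well / Schedule: co-culture of at least 90 h after 3 h attachment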
# CaV13 ICDI inh – Disruptors of the CACNA1D IQ motif to Ca2+-dependent inactivation inhibitor domain association, primary screening, Förster resonance energy transfer in intact living …. 340,000 compounds, 0.098% hits. HEK cells, CFP/YFP FRET ICDI-IQ, plate reader, 10 min; percent FRET-ratio fall versus neutral wells. inhibition, % at 12.3 µM;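 active = mean replicate inhibition of at least 30% and at least 1% of replicates passing that level; inconclusive = only one of the two criteria is met; inactive = neither criterion is met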;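 also: 0% = median of the neutral control wells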
# An asterisk follows results filed as active; u = inconclusive; x = no result given. Rows were chosen to be rich in hits. Some 3% of all compounds tested hit in one or more screens of this group.
SMILES,PfHsp90 set2,PvdQ inh,Glyco luc inh,HSF-1 act,T cruzi repl,CaV13 ICDI inh
CCOc1cc(CNc2ccc(Br)cc2)cc(Br)c1OCC(=O)NC(C)(C)C,30,2,-4,20,66*,-6
O=C1NC[C@H](CCCCN2CCN(CCc3ccccc3)C(=O)C2=O)N(CCC2CCCCC2)C1=O,x,x,x,x,x,-4
COc1c(O)cc2c(c1O)C(=O)CC(c1ccccc1)O2 (stereo not given),x,x,x,1,2,x
O=C(NCCc1nc2ccccc2[nH]1)c1cccc(Br)c1,6,-4,-2,5,56*,-3
CCOc1ccc(CSC2=NCCN2)cc1[N+](=O)[O-],-8,0,0,5,42,9
C=CCN1C(=O)c2n[nH]c(COC)c2C1c1ccc(Br)cc1 (stereo not given),x,x,x,x,x,-3
O=C(Nc1ccccc1)C(=O)c1c[nH]c2ccccc12,10,-7,-9,68*,0,-5
COc1ccc(OC)c(/C=N/NC(=O)c2ccc(N(C)S(=O)(=O)c3ccccc3)cc2)c1,13,5,-1,30,-7,-5
COc1ccc(-c2cc(C(F)(F)F)nc(NCc3cccs3)n2)cc1,-3,-2,-2,-9,55*,-5
CCOC(=O)c1c(Nc2ccc(OC)cc2)n[nH]c1C,x,x,x,x,x,-11
Brc1ccccc1OCCCn1cnc2ccccc21,-37,-10,-4,61*,-2,-5
O=C(Nc1nnc(-c2ccccc2Cl)s1)C1CCN(S(=O)(=O)c2ccc(Cl)cc2)CC1,-21,-9,2,56*,-3,-5
Cc1csc(N(C(=O)c2ccccc2F)c2ccccc2)n1,-3,-4,0,7,-3,-4
Cc1ccc(OCC(=O)Nc2ccccc2C(N)=O)cc1,-10,-5,-7,57*,0,-4
COC(=O)c1cc2c(c3c4ccccc4n(S(=O)(=O)c4ccccc4)c13)C(=O)N(C)C2,x,x,x,x,x,-9
COc1cccc(CNc2ccc(F)c(Cl)c2)c1O,x,1,-3,75*,-9,-9
COc1ccc2oc(C(=O)Nc3ccc(S(=O)(=O)N(C)C4CCN(C)CC4)cc3)c(C)c2c1,-18,-15,-3,-16,60*,x
COc1ccccc1C(=O)N1CCN(C(=O)[C@H]2O[C@@H](n3cnc(C(N)=O)n3)[C@H](O)[C@@H]2O)CC1,x,x,x,x,x,-4
NCCc1nnc(SCc2ccc(F)cc2)o1,0,-14,2,64*,-17,-5
O=C(N/N=C(\Cc1ncc[nH]1)c1ccccc1)c1ccncc1,x,15,-4,19,18,-21
Cc1ccc(S(=O)(=O)NCC(c2ccccc2)N2CCN(c3ccc(F)cc3)CC2)cc1 (stereo not given),5,-7,-5,54*,9,-6
Cc1[nH]n(-c2ccccc2)c(=O)c1C(c1ccc(O)c([N+](=O)[O-])c1)c1c(C)[nH]n(-c2ccccc2)c1=O,-25,-5,0,-6,6,-4
CCOc1cccc2sc(Nc3nc4ccc(NC(C)=O)cc4s3)nc12,4,-16,21,18,57*,-3
CC(=O)Nc1c(C)nn(-c2ccc([N+](=O)[O-])cc2)c1C,12,-6,-1,-14,9,-6
O=S(=O)(c1ccccc1)N1CCCc2nc(-c3ccc(F)cc3)ccc21,x,x,x,x,x,-4
SMILES,PfHsp90 set2,PvdQ inh,Glyco luc inh,HSF-1 act,T cruzi repl,CaV13 ICDI inh
COc1ccc(NC(=O)c2cc3ccccc3o2)cc1OC,-5,-17,-1,15,1,-1
O=C1C=C(N(CCO)Cc2ccccc2)c2ccccc2C1=O,8,2,8,-4,78*,x
CCCCNC(=O)Nc1ccc(C2SCCS2)cc1,11,-6,7,69*,5,-5
C=CCn1c(SCc2c(C)noc2C)nc2sc(C)c(C)c2c1=O,-19,-19,24,119*,17,-8
COc1cc(Cl)ccc1OC1(C)CCN(Cc2ccc3ccccc3c2)C1 (stereo not given),x,x,1,x,x,-5
COc1ccc(S(=O)(=O)N2CCCCCC2)cc1N(C)S(=O)(=O)c1ccc(Cl)cc1,23,2,-5,-28,64*,-5
COc1cccc(-c2nnc(SCc3nc4ccccc4s3)n2C)c1,26,-19,2,64*,18,-2
Oc1ccc(N=Nc2ccc3ccccc3c2)cc1,108*,-8,-11,u,-21,-3
N=C1SCC(=O)N1c1nc(-c2ccccc2)cs1,12,-5,1,31,-25,-11
CCc1nc2c(OCc3ccc(F)c(F)c3)cccn2c1N(C)C(=O)c1ccc(OC)cc1,x,x,-1,x,x,-6
NS(=O)(=O)c1ccc(CCNC(=O)c2ccc(Cl)s2)cc1,18,-4,-1,3,1,-7
COc1ccc(NC(=O)C(Sc2nnc(-c3ccncc3)n2-c2ccccc2C)c2ccccc2)cc1Cl (stereo not given),3,1,5,53*,49,-4
CC1CCCCN1C(=O)C(=O)c1cn(CC(=O)N2CCCCCC2)c2ccccc12 (stereo not given),-14,-9,-3,-7,64*,-2
CC(=O)N1N=C(c2cccc([N+](=O)[O-])c2)OC1c1ccccc1Cl (stereo not given),x,-4,-2,2,3,-4
Cc1ccc(NC(=O)CSc2ncccn2)cc1S(=O)(=O)N1CCOCC1,7,-9,1,x,x,-2
COCCCn1c(SCC(=O)O)nc2cc(OC)c(OC)cc2c1=N,-39,-8,1,3,-19,6
Cc1ccc(-n2ncc(Cl)c2C(=O)NC2CC2)cc1,21,-14,-4,54*,-30,-4
COc1ccccc1NC(=S)N(CCc1c(C)[nH]c2ccccc12)Cc1cccs1,-6,3,-6,-5,22,-6
Cn1c(SCC(=O)NC2CCCCCC2)nnc1-c1ccco1,6,-12,0,9,6,-5
CCOC(=O)C1=CC[C@@H](c2ccccc2)C(C#N)(C#N)[C@H]1/C=C/c1ccccc1,x,x,x,x,x,-11
O=C1CC(N2C(=O)/C(=C/C=C/c3ccccc3)SC2=S)C(=O)N1c1ccccc1 (stereo not given),2,-1,-1,83*,10,-3
c1ccc(/N=C2\N=C(Nc3ccccn3)c3ccccc32)nc1,-2,3,2,3,65*,-3
